Positions of bridges follow the written chain, without caps; N, C: chain ends. Residues, ends and D or L forms follow the SMILES beside them.
These compounds were tested against T1, Accessory gene regulator protein A (Staphylococcus aureus, UniProt P0A0I7) (assay: Inhibition of AGR quorum sensing system in methicillin-resistant Staphylococcus aureus AH2759 incubated for 15 hrs by P3-LUX reporter gene assay).
T1 sequence (P0A0I7 whole entry): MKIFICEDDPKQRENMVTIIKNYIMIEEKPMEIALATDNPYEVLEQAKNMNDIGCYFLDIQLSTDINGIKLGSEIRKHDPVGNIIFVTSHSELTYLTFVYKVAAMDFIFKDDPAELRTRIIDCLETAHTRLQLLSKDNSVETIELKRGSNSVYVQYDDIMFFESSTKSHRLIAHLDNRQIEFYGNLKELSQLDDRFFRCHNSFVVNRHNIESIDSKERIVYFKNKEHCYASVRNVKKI
How it was run: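 S. aureus AH2759 (USA300 LAC, plasmid agr P3-luxABCDE) grown overnight in TSB with chloramphenicol 10 μg/mL, then diluted to a final 1:500. Compounds were added at 0.1–1000 μM final with 1% DMSO. Incubated at 37 °C with 250 rpm shaking. OD600 and luminescence were read hourly from 15 h. IC50 came from a weighted four-parameter logistic fit of OD-normalized luminescence; growth-delayed wells were excluded. AIP-2 (2–500 nM) was the control.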
In the case of C[C@@H](O)[C@@H](O)c1cc(O)c2c(c1)C(=O)c1cc(O)cc(O)c1C2=O, the IC50 is reported as 26.5 µM. O=C(O)c1cc(O)c2c(c1)C(=O)c1cc(O)cc(O)c1C2=O [MLS000876948] was tested, and the IC50 was 30.6 µM. O=C1c2cc(O)cc(O)c2C(=O)c2c(O)cc(CO)cc21 was tested, and the IC50 was 8.1 µM. C[C@H](O)Cc1cc(O)c2c(c1)C(=O)c1cc(O)cc(O)c1C2=O gave an IC50 of 8.9 µM. In the case of CC(=O)Cc1cc(O)c2c(c1)C(=O)c1cc(O)cc(O)c1C2=O, the IC50 is reported as 19.8 µM. With O=C(O)c1cc(O)c2c(c1)C(=O)c1cc(O)c(O)c(O)c1C2=O the IC50 was 120 µM. With CC(C)C[C@@H]1NC(=O)[C@H](CO)NC(=O)[C@H](CO)NC(=O)[C@@H](NC(=O)[C@H](C)NC(=O)[C@H](CC(N)=O)NC(=O)[C@@H](NC(=O)CN)C(C)C)CSC(=O)[C@H](Cc2ccccc2)NC1=O (H-GVNACSSLF; thioester 5-C) the IC50 was 0.012 µM. With Cc1cc(O)c2c(c1)C(=O)c1cc(O)cc(O)c1C2=O [1,3,8-trihydroxy-6-methylanthra-9,10-quinone] the IC50 was 17.1 µM. O=C(O)c1cc(O)c2c(c1)C(=O)c1cc(O)c(Cl)c(O)c1C2=O [6-chloro-4,5,7-trihydroxy-9,10-dioxo-9,10-dihydroanthracene-2-carboxylic acid] was tested, and the IC50 was 37.8 µM. CC(=O)C(O)c1cc(O)c2c(c1)C(=O)c1cc(O)cc(O)c1C2=O (stereo not given) was tested, and the IC50 was 30.1 µM.

Reference: BindingDB's records for doi:10.1021/np5000704 (University of North Carolina At Greensboro, 2014)
